Results of several laboratories.
Compare with care: the assays were run in different laboratories.
Target: Serine/threonine-protein kinase tousled-like 1 (TLK1, Homo sapiens, UniProt Q9UKI8)
Sequence (Q9UKI8 1-766, as in one of the studies): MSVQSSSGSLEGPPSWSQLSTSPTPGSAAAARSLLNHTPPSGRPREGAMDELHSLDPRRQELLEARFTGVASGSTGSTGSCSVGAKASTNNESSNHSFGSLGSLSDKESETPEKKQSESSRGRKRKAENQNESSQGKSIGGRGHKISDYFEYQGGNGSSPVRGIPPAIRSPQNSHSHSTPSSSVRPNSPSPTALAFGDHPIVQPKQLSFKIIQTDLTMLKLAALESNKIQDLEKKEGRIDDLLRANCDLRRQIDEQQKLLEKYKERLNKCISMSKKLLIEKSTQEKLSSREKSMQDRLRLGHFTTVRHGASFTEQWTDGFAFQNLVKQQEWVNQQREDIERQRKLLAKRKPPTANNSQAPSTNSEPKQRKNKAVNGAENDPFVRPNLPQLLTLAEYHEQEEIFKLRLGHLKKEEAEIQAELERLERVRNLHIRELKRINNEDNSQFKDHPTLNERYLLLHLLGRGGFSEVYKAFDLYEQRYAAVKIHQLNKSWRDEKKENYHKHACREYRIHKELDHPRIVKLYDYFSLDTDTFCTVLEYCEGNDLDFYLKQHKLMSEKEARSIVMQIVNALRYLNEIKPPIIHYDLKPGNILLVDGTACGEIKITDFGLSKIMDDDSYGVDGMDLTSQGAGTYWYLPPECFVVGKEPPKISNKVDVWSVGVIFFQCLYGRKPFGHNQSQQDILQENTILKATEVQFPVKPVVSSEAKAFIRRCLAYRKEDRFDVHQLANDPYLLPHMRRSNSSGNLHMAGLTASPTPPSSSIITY

For O=C(NCCCN1CCOCC1)c1ccc(Nc2nccc(-c3cc4ccccc4s3)n2)cc1, the remaining binding was 63% (binding, competition with immobilised ligand; 1 µM).
The remaining binding of O=C(Nc1ccc(Oc2ccc(F)cc2)cc1)N1CCc2ncccc2[C@H]1c1ccc(F)cc1 is reported as 100% (cell-free assay, competition with immobilised ligand; 1 µM).
For CN(C)c1nccc(-c2cnc3ncccn23)n1, the remaining binding was 81% (binding; 1 µM).
For CNC(=O)[C@@H]1CC[C@@H](n2c(-c3ccc4cnccc4c3)nc3ccc(C(=O)NCc4cccc(C(N)=O)c4)cc32)C1, the remaining binding was 97% (binding, competition with immobilised ligand; 1 µM).
With Nc1ncc2c(n1)-c1c([nH]c3ccc(C#CC4CC4)cc13)CCCC2 the remaining binding was 87% (binding, competition with immobilised ligand; 1 µM).
N[C@H]1CCN(c2nccc(-c3cnn4ncccc34)n2)C1 has a remaining binding of 64% (binding; 1 µM).
The remaining binding of C=CC(=O)N1CCC(C(=O)NCC(=O)N2CCN(c3nc(-c4cnc(N)nc4C(F)F)nc(N4CCOCC4)n3)CC2)CC1 is reported as 99% (binding, competition with immobilised ligand; 1 µM).
CN(c1nccc(-c2cnn3ncccc23)n1)C1CC1 gave a remaining binding of 100% (binding; 1 µM).
For CN(C)C(=O)Cn1cc(-c2nc([C@@](C)(c3ccc(-c4cnc(N)nc4)cc3)C3CC3)no2)cn1, the remaining binding was 100% (cell-free assay, competition with immobilised ligand; 1 µM).
O=C(c1ccc(Nc2ncc(Cl)c(-c3cc4ccccc4s3)n2)cc1)N1CCC(N2CCCC2)CC1 gave a remaining binding of 32% (binding, competition with immobilised ligand; 1 µM).
With O=C1NC(c2ccccn2)Sc2ccccc21 (centres unmarked) the remaining binding was 94% (cell-free assay, competition with immobilised ligand; 1 µM).
Cc1cnc(Nc2ccc(C(=O)N3CCC(N4CCCC4)CC3)cc2)nc1-c1cc2ccccc2s1 has a remaining binding of 21% (binding, competition with immobilised ligand; 1 µM).
O=C(Nc1cccnn1)N1CC(C/C=C/c2cncc(Oc3ccc(C(F)(F)F)cn3)n2)C1 has a remaining binding of 98% (cell-free assay, competition with immobilised ligand; 1 µM).
CN(CCCC(F)(F)F)c1nccc(-c2cnn3ncccc23)n1 gave a remaining binding of 100% (binding; 1 µM).
The remaining binding of CCS(=O)(=O)c1cc2cc(C[C@](O)(CC(C)(C)c3ccc(F)cc3C(N)=O)C(F)(F)F)[nH]c2cn1 is reported as 75% (cell-free assay, competition with immobilised ligand; 1 µM).
c1cncc(-c2cccc(Nc3nccc(NC4CCCCC4)n3)c2)c1 gave a remaining binding of 100% (binding, competition with immobilised ligand; 10 µM).
For CC1CCCN1c1nccc(-c2cnn3ncccc23)n1 (centres unmarked), the remaining binding was 97% (binding; 1 µM).
For O=C(NCC1CCOCC1)c1n[nH]cc1NC(=O)c1c(F)cccc1F, the remaining binding was 87% (binding, competition with immobilised ligand; 1 µM).
With CCC(=O)N[C@@H]1CC[C@H](C(=O)N(C)c2ccc(-c3nc4ccccc4o3)cc2)C1 the remaining binding was 100% (cell-free assay, competition with immobilised ligand; 1 µM).
CN(C)c1nccc(-c2cnn3ncccc23)n1 gave a remaining binding of 92% (binding; 1 µM).
